Measured values taken from ChEMBL document CHEMBL1144032, “Potent antagonists of the CCR2b receptor. Part 3: SAR of the (R)-3-aminopyrrolidine series” (Bioorg Med Chem Lett, 2008).
Activity calls are given as the source filed them. The calls are words filed in the database; no cut-off is given here.

What was measured:
[1] = molecular target: T1, C-C chemokine receptor type 2 (Homo sapiens, UniProt P41597); assay: Displacement of [125I]MCP1 from human CCR2b in THP1 cells; format: cell-based, THP-1
Summary of the method: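 Radioligand competition with [125I]-MCP-1 on THP-1 cells. IC50 taken from dose-response curves built from duplicate points; where SD is given, value is mean of at least three independent experiments.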
Target sequence in this assay (P41597 whole entry): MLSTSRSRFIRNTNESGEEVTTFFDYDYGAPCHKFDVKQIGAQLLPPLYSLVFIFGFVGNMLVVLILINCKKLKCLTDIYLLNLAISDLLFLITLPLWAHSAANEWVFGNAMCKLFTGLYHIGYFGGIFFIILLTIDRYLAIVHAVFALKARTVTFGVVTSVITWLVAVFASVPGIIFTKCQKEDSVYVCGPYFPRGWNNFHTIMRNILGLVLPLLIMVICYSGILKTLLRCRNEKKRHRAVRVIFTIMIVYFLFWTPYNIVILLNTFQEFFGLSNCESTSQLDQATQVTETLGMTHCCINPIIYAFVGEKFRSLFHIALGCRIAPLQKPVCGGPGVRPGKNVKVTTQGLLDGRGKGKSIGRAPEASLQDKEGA

[2] = molecular target: T1, C-C chemokine receptor type 2; assay: Antagonist activity at human CCR2 in THP1 cells assessed as inhibition of MCP1-induced calcium flux; format: functional, cell-based, THP-1
Summary of the method: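 THP-1 cells grown in HBSS loading buffer with 1% FBS and 20 mM HEPES, spun down, then loaded 30 min with Fluo-3 AM (2 million cells/mL, 4 µM dye, 20 mM HEPES, 0.1% BSA, 5 mM probenecid). Washed three times into HEPES/NaCl/glucose buffer with 2.5 mM probenecid, 1.25 mM CaCl2 and 0.1% BSA; 150,000 cells/well. Compound added 3 min before 10^-7 M human MCP-1; intracellular Ca2+ read by FLIPR.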
Target sequence in this assay (P41597 whole entry): as above

[3] = molecular target: T1, C-C chemokine receptor type 2; assay: Antagonist activity at human CCR2 in THP1 cells assessed as inhibition of calcium flux in absence of MCP1; format: functional, cell-based; conditions: THP-1
Target sequence in this assay (P41597 whole entry, looked up): as the sequence (P41597 whole entry) above

[4] = molecular target: T2, C-C chemokine receptor type 1 (Homo sapiens, UniProt P32246); assay: Displacement of [125I]MIP-1alpha from human CCR1 in THP cells
T2 sequence (P32246 whole entry): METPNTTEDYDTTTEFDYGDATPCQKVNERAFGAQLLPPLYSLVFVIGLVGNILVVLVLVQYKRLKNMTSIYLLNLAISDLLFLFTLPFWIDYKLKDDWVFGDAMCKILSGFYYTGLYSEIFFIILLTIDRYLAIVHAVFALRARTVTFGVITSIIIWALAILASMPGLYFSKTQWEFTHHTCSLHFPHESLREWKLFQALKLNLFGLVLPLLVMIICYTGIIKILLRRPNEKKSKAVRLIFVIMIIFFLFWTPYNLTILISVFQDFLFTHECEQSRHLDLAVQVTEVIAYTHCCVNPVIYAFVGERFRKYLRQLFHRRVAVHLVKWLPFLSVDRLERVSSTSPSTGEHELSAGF

[5] = molecular target: T1, C-C chemokine receptor type 2; assay: Displacement of [125I]MCP1 from human CCR2b in HEK293 cells; format: cell-based
Summary of the method: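 Competition for [125I]-MCP-1 binding on HEK293 cells transfected with human CCR2b receptor.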
Target sequence in this assay (P41597 whole entry): as the sequence (P41597 whole entry) above

[6] = molecular target: T3, C-C chemokine receptor type 1 (Homo sapiens) (UniProt P32246); assay: Displacement of [125I]MIP-1alpha from human CCR1 in THP cells at 1 uM
T3 sequence (whole entry): T2 sequence (P32246 whole entry)

Cc1ccc(C(=O)NCC(=O)N[C@@H]2CCN(Cc3ccc(Cl)cc3)C2)cc1
IC50 [1]: 10000 nM

O=C(CNC(=O)c1cccc(C(F)(F)F)c1)N[C@@H]1CCN(Cc2cccc(Cl)c2)C1
IC50 [1]: > 5000 nM

O=C(CNC(=O)c1cccc(C(F)(F)F)c1)N[C@@H]1CCN(Cc2ccc(O)cc2)C1
IC50 [1]: 226 nM | IC50 [2]: 365 nM | Activity [3]: inactive

CC(=O)Nc1ccc(CN2CC[C@@H](NC(=O)CNC(=O)c3cccc(C(F)(F)F)c3)C2)cc1
IC50 [1]: 305 nM

O=C(CNC(=O)c1ccccc1)N[C@@H]1CCN(Cc2ccc(Cl)cc2)C1
IC50 [1]: > 10000 nM

Cc1ccc(CN2CC[C@@H](NC(=O)CNC(=O)c3cc(C(F)(F)F)ccc3N)C2)cc1
IC50 [1]: 20 nM

O=C(CNC(=O)c1cccc(C(F)(F)F)c1)N[C@@H]1CCN(Cc2ccc(Cl)cc2Cl)C1
IC50 [1]: 300 nM

O=C(CNC(=O)c1cccc(C(F)(F)F)c1)N[C@@H]1CCN(Cc2ccc(OC(F)(F)F)cc2)C1
IC50 [1]: 610 nM

Cc1ccc(CN2CC[C@@H](NC(=O)CNC(=O)c3cccc(C(F)(F)F)c3)C2)cc1
IC50 [1]: 116 nM | IC50 [2]: 64 nM | Activity [3]: inactive

Nc1cc(CN2CC[C@@H](NC(=O)CNC(=O)c3cc(C(F)(F)F)ccc3N)C2)ccc1Cl
IC50 [1]: 4.1 nM

Nc1ccc(Br)cc1C(=O)NCC(=O)N[C@@H]1CCN(Cc2ccc(Cl)cc2)C1
IC50 [1]: 643 nM

C=Cc1ccc(CN2CC[C@@H](NC(=O)CNC(=O)c3cccc(C(F)(F)F)c3)C2)cc1
IC50 [1]: 121 nM

COc1cc(CN2CC[C@@H](NC(=O)CNC(=O)c3cccc(C(F)(F)F)c3)C2)ccc1O
IC50 [1]: 153 nM

O=C(CNC(=O)c1cccc(Br)c1)N[C@@H]1CCN(Cc2ccc(Cl)cc2)C1
IC50 [1]: 785 nM

CCc1ccc(CN2CC[C@@H](NC(=O)CNC(=O)c3cc(C(F)(F)F)ccc3N)C2)cc1
IC50 [1]: 11 nM | IC50 [2]: 5.3 nM | Activity [3]: inactive

Cc1ccccc1C(=O)NCC(=O)N[C@@H]1CCN(Cc2ccc(Cl)cc2)C1
IC50 [1]: > 10000 nM

O=C(CNC(=O)c1ccc(C(F)(F)F)cc1)N[C@@H]1CCN(Cc2ccc(Cl)cc2)C1
IC50 [1]: > 5000 nM

Cc1cccc(CN2CC[C@@H](NC(=O)CNC(=O)c3cccc(C(F)(F)F)c3)C2)c1
IC50 [1]: 3100 nM

O=C(CNC(=O)c1cccc(C(F)(F)F)c1)N[C@@H]1CCN(Cc2ccccc2Cl)C1
IC50 [1]: 630 nM

COc1ccc(CN2CC[C@@H](NC(=O)CNC(=O)c3cc(C(F)(F)F)ccc3N)C2)cc1
IC50 [1]: 20 nM

COc1ccccc1CN1CC[C@@H](NC(=O)CNC(=O)c2cccc(C(F)(F)F)c2)C1
IC50 [1]: 1360 nM

Nc1ccc([N+](=O)[O-])cc1C(=O)NCC(=O)N[C@@H]1CCN(Cc2ccc(Cl)cc2)C1
IC50 [1]: 208 nM

Nc1ccc(I)cc1C(=O)NCC(=O)N[C@@H]1CCN(Cc2ccc(Cl)cc2)C1
IC50 [1]: 308 nM

CSc1ccc(CN2CC[C@@H](NC(=O)CNC(=O)c3cccc(C(F)(F)F)c3)C2)cc1
IC50 [1]: 204 nM

Nc1ccc(C(F)(F)F)cc1C(=O)NCC(=O)N[C@@H]1CCN(Cc2ccc(O)cc2)C1
IC50 [1]: 42 nM

O=C(CNC(=O)c1cccc(Cl)c1)N[C@@H]1CCN(Cc2ccc(Cl)cc2)C1
IC50 [1]: 2400 nM

O=C(CNC(=O)c1cccc(C(F)(F)F)c1)N[C@@H]1CCN(Cc2ccc(F)cc2)C1
IC50 [1]: 960 nM

C=Cc1ccc(CN2CC[C@@H](NC(=O)CNC(=O)c3cc(C(F)(F)F)ccc3N)C2)cc1
IC50 [1]: 19 nM

Cc1ccc(CN2CC[C@@H](NC(=O)CNC(=O)c3cc(C(F)(F)F)ccc3N)C2)c(C)c1
IC50 [1]: 3.2 nM | IC50 [2]: 7.5 nM | Activity [3]: inactive

Nc1cc(CN2CC[C@@H](NC(=O)CNC(=O)c3cc(C(F)(F)F)ccc3N)C2)ccc1O
IC50 [1]: 14 nM

O=C(CNC(=O)c1cccc(C(F)(F)F)c1)N[C@@H]1CCN(Cc2ccc([N+](=O)[O-])cc2)C1
IC50 [1]: 1550 nM

Nc1ccc(C(F)(F)F)cc1C(=O)NCC(=O)N[C@@H]1CCN(Cc2ccc(Cl)cc2)C1
IC50 [4]: > 1000 nM | IC50 [5]: 45 nM | IC50 [1]: 26 nM | inhibition [6]: 25% | IC50 [2]: 23.1 nM | Activity [3]: inactive

Cc1ccc(CN2CC[C@@H](NC(=O)CNC(=O)c3cc(C(F)(F)F)ccc3N)C2)cc1N
IC50 [1]: 6.1 nM

O=C(CNC(=O)c1cccc(OC(F)(F)F)c1)N[C@@H]1CCN(Cc2ccc(Cl)cc2)C1
IC50 [1]: 489 nM

COc1ccc(CN2CC[C@@H](NC(=O)CNC(=O)c3cc(C(F)(F)F)ccc3N)C2)cc1N
IC50 [1]: 5.3 nM

N#Cc1ccc(CN2CC[C@@H](NC(=O)CNC(=O)c3cccc(C(F)(F)F)c3)C2)cc1
IC50 [1]: 2650 nM

O=C(CNC(=O)c1cccc(F)c1)N[C@@H]1CCN(Cc2ccc(Cl)cc2)C1
IC50 [1]: 4330 nM

COc1cccc(CN2CC[C@@H](NC(=O)CNC(=O)c3cccc(C(F)(F)F)c3)C2)c1
IC50 [1]: 3170 nM

Nc1cccc(C(=O)NCC(=O)N[C@@H]2CCN(Cc3ccc(Cl)cc3)C2)c1
IC50 [1]: > 10000 nM

O=C(CNC(=O)c1cccc(C(F)(F)F)c1)N[C@@H]1CCN(Cc2ccccc2)C1
IC50 [1]: 690 nM

COc1ccc(CN2CC[C@@H](NC(=O)CNC(=O)c3cc(C(F)(F)F)ccc3N)C2)cc1O
IC50 [1]: 53 nM

N#Cc1cccc(C(=O)NCC(=O)N[C@@H]2CCN(Cc3ccc(Cl)cc3)C2)c1
IC50 [1]: > 10000 nM

CCc1ccc(CN2CC[C@@H](NC(=O)CNC(=O)c3cccc(C(F)(F)F)c3)C2)cc1
IC50 [1]: 59 nM

COc1cccc(C(=O)NCC(=O)N[C@@H]2CCN(Cc3ccc(Cl)cc3)C2)c1
IC50 [1]: > 10000 nM

Cc1ccccc1CN1CC[C@@H](NC(=O)CNC(=O)c2cccc(C(F)(F)F)c2)C1
IC50 [1]: 960 nM

O=C(CNC(=O)c1ccc(Cl)cc1)N[C@@H]1CCN(Cc2ccc(Cl)cc2)C1
IC50 [1]: > 5000 nM

Nc1ccccc1C(=O)NCC(=O)N[C@@H]1CCN(Cc2ccc(Cl)cc2)C1
IC50 [1]: > 10000 nM

COc1ccc(CN2CC[C@@H](NC(=O)CNC(=O)c3cccc(C(F)(F)F)c3)C2)cc1
IC50 [1]: 114 nM

Nc1ccc(OC(F)(F)F)cc1C(=O)NCC(=O)N[C@@H]1CCN(Cc2ccc(Cl)cc2)C1
IC50 [1]: 88 nM

O=C(CNC(=O)c1cccc(C(F)(F)F)c1)N[C@@H]1CCN(Cc2ccc(Br)cc2)C1
IC50 [1]: 166 nM

O=C(CNC(=O)c1ccccc1Cl)N[C@@H]1CCN(Cc2ccc(Cl)cc2)C1
IC50 [1]: > 10000 nM

O=C(CNC(=O)c1ccccc1C(F)(F)F)N[C@@H]1CCN(Cc2ccc(Cl)cc2)C1
IC50 [1]: > 10000 nM

Nc1ccc(Cl)cc1C(=O)NCC(=O)N[C@@H]1CCN(Cc2ccc(Cl)cc2)C1
IC50 [1]: 730 nM

O=C(CNC(=O)c1cccc(C(F)(F)F)c1)N[C@@H]1CCN(Cc2ccccc2-c2ccc3ccccc3c2)C1
IC50 [1]: 759 nM

Cc1cccc(C(=O)NCC(=O)N[C@@H]2CCN(Cc3ccc(Cl)cc3)C2)c1
IC50 [1]: 2380 nM

O=C(CNC(=O)c1cccc([N+](=O)[O-])c1)N[C@@H]1CCN(Cc2ccc(Cl)cc2)C1
IC50 [1]: 832 nM

COc1cc(CN2CC[C@@H](NC(=O)CNC(=O)c3cc(C(F)(F)F)ccc3N)C2)ccc1O
IC50 [1]: 39 nM

Nc1ccc(C(F)(F)F)cc1C(=O)NCC(=O)N[C@@H]1CCN(Cc2ccc(Cl)cc2Cl)C1
IC50 [1]: 96 nM
